High-throughput results (PubChem BioAssay)
Sampled rows, rich in hits. Any-hit rate of the full collection: about 2.2%.
ERAP1 inh: ERAP1 (human) enzyme inhibition. Q9NZ08. recombinant ERAP1, Leu-AMC fluorescence, 60 min. inhibition, % at 10.7 µM. 0.15% of 340,000 active. AID 652197;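 active means mean replicate inhibition of at least 30%, or all replicates individually reaching that 30% level; inactive means mean below 30% and not every replicate reaching it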
FGF22 binding: shifts melting point of recombinant human FGF22 | Q9HCT0 | recombinant FGF22 thermal shift, SYPRO orange fluorescence; percent of sucrose octasulfate shift, DMSO zero | activity (Tm shift, normalised), % at 9.99 µM | 1.5% of 340,000 active | AID 651658;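 active means mean Tm shift, scaled 0 neutral to 100 positive control, at about 1.3% or above, every replicate too, limit read from the data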
Target sequence (Q9HCT0 whole entry, looked up): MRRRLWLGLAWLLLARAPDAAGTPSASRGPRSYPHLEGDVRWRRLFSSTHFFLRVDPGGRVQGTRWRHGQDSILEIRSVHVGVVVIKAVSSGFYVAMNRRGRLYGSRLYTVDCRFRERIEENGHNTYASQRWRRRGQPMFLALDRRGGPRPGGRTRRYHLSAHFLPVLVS
SIRT5 inh: blocks human SIRT5 desuccinylation of peptide; 1.1% of 330,000 active; inhibition, % at 15 µM; Q9NXA8; Purified SirT5, succinyl-peptide AMC, trypsin-coupled fluorescence; in the data active means inhibition above about 15%
Target sequence (Q9NXA8 whole entry, looked up): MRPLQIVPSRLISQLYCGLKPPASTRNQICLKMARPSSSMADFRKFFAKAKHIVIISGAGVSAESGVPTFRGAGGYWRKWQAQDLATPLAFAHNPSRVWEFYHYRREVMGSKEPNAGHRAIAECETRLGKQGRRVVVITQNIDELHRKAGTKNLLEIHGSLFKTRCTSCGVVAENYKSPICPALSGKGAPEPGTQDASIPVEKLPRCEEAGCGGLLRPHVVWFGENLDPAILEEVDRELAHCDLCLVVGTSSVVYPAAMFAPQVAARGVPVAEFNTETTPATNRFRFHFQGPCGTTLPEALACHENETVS
FN deposition inh: fibronectin deposition inhibition. AH1F fibroblasts, Alexa488-fibronectin deposition fluorescence, overnight. inhibition, % at 12.6 µM. 0.086% of 350,000 active;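 active means mean inhibition across replicates of 30% or more, regardless of how many single replicates reach that level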
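Measured by – fluorescence 485/525 nm · System – AH1F fibroblast monolayer, labelled fibronectin deposition · Amount – 10000 cells per well · Buffer or medium – serum-reduced DMEM (2% serum) · Doses – single dose, pinned · Also added – fluorescent fibronectin at 24 nM final · Schedule – 1 h cell attachment, overnight exposure to compound and label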
PGC1a acetyl inh: lowers PGC1a acetylation signal in U2OS cells; AlphaScreen anti-acetyl-lysine; with virally co-expressed GCN5 acetyltransferase; inhibition, % at 15.6 µM; 0.17% of 350,000 active;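 active means every replicate shows inhibition of at least 40%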
Large screens that a line does not name were inactive; ! = not confirmed by another sample.

C[C@H]1CCCCO[C@H](CN(C)C(=O)c2ccncc2)[C@@H](C)CN([C@@H](C)CO)C(=O)c2cc(NS(=O)(=O)c3ccc(Cl)cc3)ccc2O1	none
S=C1NC2(CCCCC2)Cc2ccccc21	none (no result: ERAP1 inh, FGF22 binding, SIRT5 inh)
CCN(CC)C(=O)Cn1cc(C(=O)C(=O)N2CCN(C)CC2)c2ccccc21	none (no result: PGC1a acetyl inh)
COC(=O)C[C@H]1CC[C@@H]2[C@@H](COc3ccc(NC(=O)NCc4ccccc4)cc3C(=O)N2C)O1	none (no result: ERAP1 inh, SIRT5 inh)
Cc1ccc(S(=O)(=O)Nc2ccc3c(c2)C(=O)N([C@H](C)CO)C[C@@H](C)[C@H](CN(C)CC2CCCCC2)OCCCC[C@@H](C)O3)cc1	none (no result: FN deposition inh)
O=C(CSc1ncnc2scc(-c3ccccc3)c12)NC1CCS(=O)(=O)C1 (stereo not given)	none
CCOC(=O)C(=O)C1=C(N2CCOCC2)/C(=C\c2cccc([N+](=O)[O-])c2)CC1	none (no result: PGC1a acetyl inh)
C[C@H]1CN([C@@H](C)CO)C(=O)c2c(c3ccccc3n2C)-c2ccccc2CO[C@H]1CN(C)Cc1cccc2c1OCCCO2	SIRT5 inh 21
COc1ccc(NC(=O)c2ccc(NC(=O)CN3CCN(c4ccccc4OC)CC3)cc2)cc1	FGF22 binding 43.4 (no result: SIRT5 inh)
O=C(N[C@H]1CC[C@H](CC(=O)N2CCN(c3ccccc3)CC2)O[C@@H]1CO)c1ccncc1	none
CC1(C)CN(c2ccccc2)N(C(=O)c2ccc(F)cc2)C1=O	SIRT5 inh 23.6 (no result: FN deposition inh)
COc1ccc(NC(=O)C[C@H]2CC[C@H]3[C@@H](COc4ccc(NC(=O)C5CC5)cc4C(=O)N3C)O2)cc1	none (no result: ERAP1 inh, SIRT5 inh)
CCN1[C@@H]2c3ccc(C4=CCCC4)c(=O)n3C[C@@H]2[C@@H](CO)[C@@H]1C(=O)N(C)C	none (no result: FN deposition inh, PGC1a acetyl inh)
CCN(CC)C(=S)SCC(=O)Nc1ccc(S(N)(=O)=O)cc1	FGF22 binding 43.4
O=C(NCC(F)(F)F)[C@@H]1[C@@H](CO)[C@@H]2Cn3c(cccc3=O)[C@@H]2N1Cc1cccc(F)c1	SIRT5 inh 16 (no result: PGC1a acetyl inh)
CSc1nc2nc3c(cc2c(=O)n1-c1ccccc1)COC(C)(C)C3	FGF22 binding 43
C[C@@H]1CN([C@@H](C)CO)C(=O)c2cc(Br)cnc2O[C@H]1CN(C)C(=O)c1ccccc1F	SIRT5 inh 15!
CCOc1ccc(NC(=O)Nc2cnccn2)cc1	FGF22 binding 43.5 (no result: PGC1a acetyl inh)
COc1ccc(S(=O)(=O)N(C)C[C@H]2Oc3c(NC(=O)c4ccc(-c5nccs5)cc4)cccc3C(=O)N([C@@H](C)CO)C[C@H]2C)cc1	none
COC(=O)[C@@]1(Cc2ccc(F)cc2)[C@H]2c3cc(C(=O)N(C)C)n(Cc4cc(F)cc5c4OCOC5)c3C[C@H]2CN1C(=O)c1ccccc1	none (no result: ERAP1 inh, PGC1a acetyl inh)
C[C@H]1CN([C@@H](C)CO)C(=O)c2cccc(NC(=O)CCCCCC(=O)Nc3ccccc3N)c2O[C@@H]1CN(C)Cc1ccc2c(c1)OCO2	none (no result: FN deposition inh)
CCCCCCCn1c2c(c(=N)c3c1CCC3)CCCC2	ERAP1 inh 82.8
O=C1C(=O)c2cccnc2-c2ncccc21	FN deposition inh 45 (no result: PGC1a acetyl inh)
COc1ccccc1NC(=O)N[C@H]1CC[C@H](CC(=O)N[C@H](C)c2ccccc2)O[C@@H]1CO	none
COC(=O)CSc1nnc(CNC(=O)c2ccccc2F)n1-c1ccc(F)cc1	none (no result: SIRT5 inh)
Cc1ccc(S(=O)(=O)/N=C2\C=C(Nc3cccc(C(=O)O)c3)C(=O)c3ccccc32)cc1	none
O=C(Cc1ccccn1)N1CC(=O)N2[C@@H](CO)[C@@H](c3ccc(-c4ccccc4)cc3)[C@@H]2C1	none (no result: FGF22 binding, FN deposition inh)
COCCNC(=O)C(C)Oc1ccccc1 (stereo not given)	FGF22 binding 43 (no result: PGC1a acetyl inh)
COc1cccc(C(=O)Nc2nc(-c3ccc(S(=O)(=O)N4CCOCC4)cc3)cs2)c1	none (no result: ERAP1 inh, FGF22 binding, SIRT5 inh, FN deposition inh)
O=C(O)c1cc(-c2ccc(/C=N/N3C(=O)C4C5C=CC(C6CC56)C4C3=O)o2)ccc1Cl (stereo not given)	FGF22 binding 43.2 (no result: FN deposition inh)
C[C@H]1COCc2cn(nn2)CCCC(=O)N1	none (no result: ERAP1 inh, FGF22 binding, SIRT5 inh, PGC1a acetyl inh)
O=C(/C=C/c1ccc(Cl)c([N+](=O)[O-])c1)Nc1cccc(NC(=O)c2ccco2)c1	FGF22 binding 44.9
CC1CCCC(NC(=O)COC(=O)CCSc2ccccc2)C1C (stereo not given)	SIRT5 inh 16
C[C@H](CO)N1C[C@H](C)[C@H](CN(C)S(=O)(=O)c2cn(C)cn2)Oc2ccc(NS(=O)(=O)c3cccs3)cc2C1=O	SIRT5 inh 15.5
COc1ccc(S(=O)(=O)Nc2ccc3c(c2)C(=O)N([C@@H](C)CO)C[C@H](C)[C@@H](CN(C)S(=O)(=O)c2ccccc2)OCCCC[C@@H](C)O3)cc1	SIRT5 inh 21 (no result: ERAP1 inh, FN deposition inh)
Cc1cc(C)n2nc3ccccc3c2n1	none (no result: ERAP1 inh, FGF22 binding, SIRT5 inh, FN deposition inh)
COc1ccc(NS(=O)(=O)c2ccc3c(c2)[C@H]2C=CC[C@H]2[C@@H](c2ccc(C(=O)O)cc2)N3)cc1	ERAP1 inh 31.9, SIRT5 inh 44.2 (no result: FGF22 binding, PGC1a acetyl inh)
O=C1C2CCCCC2C(=O)N1Cc1ccccc1 (stereo not given)	FGF22 binding 43.5
O=C(c1ccc(F)cc1)N1CCOCC1	SIRT5 inh 22 (no result: FN deposition inh, PGC1a acetyl inh)
Cc1ccc(CN2CCC(n3nccc3NC(=O)CCOc3ccccc3)CC2)o1	none
CC(C)C1C(=O)N(Cc2cn(Cc3ccco3)nn2)CCS(=O)(=O)N1Cc1ccc(-c2cccc(N(C)C)c2)cc1 (stereo not given)	none (no result: SIRT5 inh)
CCCCC[C@H](C)N1C[C@H](COCc2ccccc2)Oc2cc(N3CCC[C@@H]3CO)ccc2S1(=O)=O	none (no result: PGC1a acetyl inh)
Cc1ccc(S(=O)(=O)N(C)C[C@@H]2Oc3cc(-c4cccc(F)c4)ccc3S(=O)(=O)N([C@@H](C)CO)C[C@@H]2C)cc1	none (no result: FN deposition inh)
Cc1cc(C(=O)NCC2CCCCC2)ccc1[N+](=O)[O-]	SIRT5 inh 22.0
CC(C)CC#Cc1ccc2c(c1)O[C@H](CN(C)Cc1ccc3c(c1)OCO3)[C@H](C)CN([C@H](C)CO)S2(=O)=O	SIRT5 inh 14.2 (no result: FGF22 binding)
O=C(NNC(=O)c1cccc(S(=O)(=O)Nc2ccccc2F)c1)c1ccncc1	SIRT5 inh 18
CO[C@H]1CN(C)C(=O)c2ccc(NC(=O)c3nc4ccccc4s3)cc2OC[C@H](C)N(Cc2cncnc2)C[C@@H]1C	none (no result: SIRT5 inh)
C[C@@H]1CN([C@H](C)CO)S(=O)(=O)c2ccc(C#CC3CCCC3)cc2O[C@H]1CN(C)C	SIRT5 inh 101
O=C(CNC(=O)OCc1ccccc1)Nc1ccc(F)cc1	ERAP1 inh 32
COc1ccccc1CCc1nnc(CCC(=O)NCCOc2cccnc2)o1	FGF22 binding 43.7
C[C@H]1CN([C@@H](C)CO)C(=O)Cc2cc(NS(=O)(=O)c3ccc(F)cc3)ccc2O[C@@H]1CN(C)C(=O)Nc1ccc(F)cc1	none (no result: FN deposition inh)
